Assay results reported in ChEMBL document CHEMBL1139591, “Synthesis and antibacterial activity of dihydro-1,2-oxazine and 2-pyrazoline oxazolidinones: novel analogs of linezolid” (2005).
In brackets after ≈: the same amount, converted by molar mass.

How the values were obtained:
Assay type in all cases: functional
Streptococcus pneumoniae = test: Minimum inhibitory concentration against Streptococcus pneumoniae A9585
Procedure, shortened: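 Broth microdilution following NCCLS recommendations, using Todd Hewitt broth for streptococci; final inoculum approx. 5×10^5 cfu/mL; incubation 35 °C for 18 h in 5% CO₂. MIC read as the lowest drug concentration preventing growth, µg/mL.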

Staphylococcus aureus [1] = test: Minimum inhibitory concentration against Staphylococcus aureus A15090
Procedure, shortened: (§1)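 Broth microdilution per NCCLS guidance in Mueller-Hinton medium. Final inoculum about 5×10^5 cfu/mL. Plates incubated at 35 °C for 18 h in ambient air. MIC taken as the lowest drug concentration that prevented visible growth.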

Staphylococcus aureus [2] = test: Minimum inhibitory concentration against homogeneously methicillin-resistant Staphylococcus aureus A27223; procedure, shortened: as §1
Enterococcus faecium = test: Minimum inhibitory concentration against Enterococcus faecium A24885
Procedure, shortened: (§2)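 Broth microdilution per NCCLS guidance in Mueller-Hinton medium; final inoculum about 5×10^5 cfu/mL; plates incubated 18 h at 35 °C in ambient air. MIC taken as the lowest drug concentration preventing visible growth, in µg/mL.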

Enterococcus faecalis = test: Minimum inhibitory concentration against Enterococcus faecalis A20688; procedure, shortened: as §2
Staphylococcus aureus [3] = test: Minimum inhibitory concentration against heterogeneously methicillin-resistant Staphylococcus aureus A27218; procedure, shortened: as §1
Staphylococcus aureus [4] = test: Minimum inhibitory concentration against homogeneously methicillin-resistant Staphylococcus aureus A27223 in the presence of 50% calf serum
Procedure, shortened: (§3)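 Broth microdilution per NCCLS guidance in Mueller-Hinton medium supplemented with 50% calf serum. Final inoculum about 5×10^5 cfu/mL. Incubated at 35 °C for 18 h in ambient air. MIC read as the lowest drug concentration that prevented visible growth.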

Staphylococcus aureus [5] = test: Minimum inhibitory concentration against heterogeneously methicillin-resistant Staphylococcus aureus A27218 in the presence of 50% calf serum; procedure, shortened: as §3
Staphylococcus aureus [6] = test: Minimum inhibitory concentration against Staphylococcus aureus A15090 in the presence of 50% calf serum; procedure, shortened: as §3

| Compound | MIC (Streptococcus pneumoniae) | MIC (Staphylococcus aureus [1]) | MIC (Staphylococcus aureus [2]) | MIC (Enterococcus faecium) | MIC (Enterococcus faecalis) | MIC (Staphylococcus aureus [3]) | MIC (Staphylococcus aureus [4]) | MIC (Staphylococcus aureus [5]) | MIC (Staphylococcus aureus [6]) |
| --- | --- | --- | --- | --- | --- | --- | --- | --- | --- |
| CC(=O)NC[C@H]1CN(c2ccc(N3CCCCN3C(C)=O)c(F)c2)C(=O)O1 | 4 µg/mL (≈ 10.6 µM) | 32 µg/mL (≈ 84.6 µM) | 16 µg/mL (≈ 42.3 µM) | 32 µg/mL (≈ 84.6 µM) | 32 µg/mL (≈ 84.6 µM) | 32 µg/mL (≈ 84.6 µM) |  |  |  |
| CC(=O)NC[C@H]1CN(c2ccc(N3CCCN3C(C)=O)c(F)c2)C(=O)O1 | 0.5 µg/mL (≈ 1.37 µM) | 32 µg/mL (≈ 87.8 µM) | 16 µg/mL (≈ 43.9 µM) | 32 µg/mL (≈ 87.8 µM) | 32 µg/mL (≈ 87.8 µM) | 32 µg/mL (≈ 87.8 µM) |  |  |  |
| CC(=O)NC[C@H]1CN(c2ccc(N3CC(C)=C(C)CO3)cc2)C(=O)O1 | 8 µg/mL (≈ 23.2 µM) | 4 µg/mL (≈ 11.6 µM) | 4 µg/mL (≈ 11.6 µM) | 8 µg/mL (≈ 23.2 µM) | 16 µg/mL (≈ 46.3 µM) | 8 µg/mL (≈ 23.2 µM) |  |  |  |
| CC(=O)NC[C@H]1CN(c2ccc(N3CCN(C(=O)CO)CC3)c(F)c2)C(=O)O1 [EPEREZOLID] | 0.5 µg/mL (≈ 1.27 µM) | 1 µg/mL (≈ 2.54 µM) | 1 µg/mL (≈ 2.54 µM) | 2 µg/mL (≈ 5.07 µM) | 2 µg/mL (≈ 5.07 µM) | 1 µg/mL (≈ 2.54 µM) |  |  |  |
| CC(=O)NC[C@H]1CN(c2ccc([N+](=O)[O-])cc2)C(=O)O1 | 2 µg/mL (≈ 7.16 µM) | 0.5 µg/mL (≈ 1.79 µM) | 1 µg/mL (≈ 3.58 µM) | 4 µg/mL (≈ 14.3 µM) | 4 µg/mL (≈ 14.3 µM) | 2 µg/mL (≈ 7.16 µM) |  |  |  |
| CC(=O)NC[C@H]1CN(c2ccc(N3CCC=N3)c(F)c2)C(=O)O1 | 1 µg/mL (≈ 3.12 µM) | 1 µg/mL (≈ 3.12 µM) | 1 µg/mL (≈ 3.12 µM) | 4 µg/mL (≈ 12.5 µM) | 2 µg/mL (≈ 6.24 µM) | 1 µg/mL (≈ 3.12 µM) | 1 µg/mL | 1 µg/mL | 1 µg/mL |
| CC(=O)NC[C@H]1CN(c2ccc(N3OC4C=CC3CC4)cc2)C(=O)O1 (stereo not given in full) | 16 µg/mL (≈ 46.6 µM) | 16 µg/mL (≈ 46.6 µM) | 4 µg/mL (≈ 11.6 µM) | 16 µg/mL (≈ 46.6 µM) | 32 µg/mL (≈ 93.2 µM) | 8 µg/mL (≈ 23.3 µM) |  |  |  |
| CC(=O)NC[C@H]1CN(c2ccc(N=O)cc2)C(=O)O1 | 1 µg/mL (≈ 3.8 µM) | 2 µg/mL (≈ 7.6 µM) | 1 µg/mL (≈ 3.8 µM) | 2 µg/mL (≈ 7.6 µM) | 4 µg/mL (≈ 15.2 µM) | 2 µg/mL (≈ 7.6 µM) |  |  |  |
| CC(=O)NC[C@H]1CN(c2ccc(N)cc2)C(=O)O1 | 16 µg/mL (≈ 64.2 µM) | 16 µg/mL (≈ 64.2 µM) | 64 µg/mL (≈ 257 µM) | 128 µg/mL (≈ 513 µM) | 128 µg/mL (≈ 513 µM) | 128 µg/mL (≈ 513 µM) |  |  |  |
| CC(=O)NC[C@H]1CN(c2ccc(N3CC=CCO3)cc2)C(=O)O1 | 2 µg/mL (≈ 6.3 µM) | 1 µg/mL (≈ 3.15 µM) | 1 µg/mL (≈ 3.15 µM) | 2 µg/mL (≈ 6.3 µM) | 4 µg/mL (≈ 12.6 µM) | 2 µg/mL (≈ 6.3 µM) | 1 µg/mL | 2 µg/mL | 1 µg/mL |
| CC(=O)NC[C@H]1CN(c2ccc(N3CCOCC3)c(F)c2)C(=O)O1 [LINEZOLID] |  | 1 µg/mL (≈ 2.96 µM) |  | 2 µg/mL (≈ 5.93 µM) |  |  |  |  |  |
| CC(=O)NC[C@H]1CN(c2ccc([N+](=O)[O-])c(F)c2)C(=O)O1 | 64 µg/mL (≈ 215 µM) | > 128 µg/mL | 128 µg/mL (≈ 431 µM) | > 128 µg/mL | > 128 µg/mL | 128 µg/mL (≈ 431 µM) |  |  |  |
| CC(=O)NC[C@H]1CN(c2ccc(NO)cc2)C(=O)O1 | 4 µg/mL (≈ 15.1 µM) | 0.5 µg/mL (≈ 1.88 µM) | 2 µg/mL (≈ 7.54 µM) | 4 µg/mL (≈ 15.1 µM) | 8 µg/mL (≈ 30.2 µM) | 4 µg/mL (≈ 15.1 µM) |  |  |  |
